Measured values from ChEMBL document CHEMBL1122866, “3-Phenyl-1-indanamines. Potential antidepressant activity and potent inhibition of dopamine, norepinephrine, and serotonin uptake” (J Med Chem, 1985).

Tests used:
Format in all cases: functional
[1] = molecular target: Sodium-dependent dopamine transporter (Rattus norvegicus, UniProt P23977); assay: Inhibition of dopamine uptake in rat synaptosomal fraction
[2] = molecular target: Norepinephrine transporter (Rattus norvegicus, UniProt Q9WTR4); assay: Inhibition of noradrenaline uptake in rat synaptosomal fraction
Sequence of Norepinephrine transporter (Q9WTR4 whole entry): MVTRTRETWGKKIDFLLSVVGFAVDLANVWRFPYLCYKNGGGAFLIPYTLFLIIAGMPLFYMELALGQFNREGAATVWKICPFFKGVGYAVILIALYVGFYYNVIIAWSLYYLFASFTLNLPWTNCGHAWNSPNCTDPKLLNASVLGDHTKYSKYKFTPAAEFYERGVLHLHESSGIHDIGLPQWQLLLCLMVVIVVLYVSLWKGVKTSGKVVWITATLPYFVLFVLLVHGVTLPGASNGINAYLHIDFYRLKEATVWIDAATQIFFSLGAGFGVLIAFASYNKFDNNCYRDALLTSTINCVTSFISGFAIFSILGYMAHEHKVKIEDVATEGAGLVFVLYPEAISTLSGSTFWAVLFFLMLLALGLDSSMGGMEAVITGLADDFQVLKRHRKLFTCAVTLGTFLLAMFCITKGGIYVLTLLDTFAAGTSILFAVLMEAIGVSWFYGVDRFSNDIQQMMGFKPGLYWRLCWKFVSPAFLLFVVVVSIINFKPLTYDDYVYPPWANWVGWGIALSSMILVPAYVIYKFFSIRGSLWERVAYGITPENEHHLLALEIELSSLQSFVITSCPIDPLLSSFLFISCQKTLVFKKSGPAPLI
Method in brief: (§1)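 Synaptosomal uptake of DA, NE or 5-HT measured. The IC50 is in nM and is the mean of at least two determinations, each using five test concentrations in triplicate.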

Mus musculus [3] = species: Mus musculus; assay: Antagonistic activity against tetrabenazine-induced ptosis in mice.
Method in brief: (§2)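 Mice dosed intraperitoneally; the result is reported as the ED50 in μmol/kg with a range in parentheses. Test compounds are racemates of >95% isomeric purity by TLC.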

[4] = molecular target: Sodium-dependent serotonin transporter (Rattus norvegicus, UniProt P31652); assay: Inhibition of 5-HT uptake in rat synaptosomal fraction; method in brief: as §1
Sequence of Sodium-dependent serotonin transporter (P31652 whole entry): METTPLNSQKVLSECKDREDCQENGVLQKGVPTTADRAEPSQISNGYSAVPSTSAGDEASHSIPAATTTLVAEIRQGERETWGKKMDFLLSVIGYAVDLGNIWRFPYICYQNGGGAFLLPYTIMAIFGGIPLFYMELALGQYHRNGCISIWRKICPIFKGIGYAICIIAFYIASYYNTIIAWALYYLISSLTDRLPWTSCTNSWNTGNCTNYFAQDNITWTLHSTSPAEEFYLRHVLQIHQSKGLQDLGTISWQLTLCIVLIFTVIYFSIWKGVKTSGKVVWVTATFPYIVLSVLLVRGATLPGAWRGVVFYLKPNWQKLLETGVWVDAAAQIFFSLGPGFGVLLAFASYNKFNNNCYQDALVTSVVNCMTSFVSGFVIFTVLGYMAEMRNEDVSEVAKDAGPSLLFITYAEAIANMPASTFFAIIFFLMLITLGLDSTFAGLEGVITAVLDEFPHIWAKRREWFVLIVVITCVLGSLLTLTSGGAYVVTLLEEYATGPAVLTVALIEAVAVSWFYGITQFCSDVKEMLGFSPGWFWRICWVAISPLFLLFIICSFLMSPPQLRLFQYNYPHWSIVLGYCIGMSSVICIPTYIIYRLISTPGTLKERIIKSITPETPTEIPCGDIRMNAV

Mus musculus [5] = species: Mus musculus; assay: Antagonistic activity against 5-HTP induced potentiation in mice; method in brief: as §2
Mus musculus [6] = species: Mus musculus; assay: Antagonistic activity against tetrabenazine-induced ptosis in mice; method in brief: as §2

Sequence of Sodium-dependent dopamine transporter (P23977 whole entry): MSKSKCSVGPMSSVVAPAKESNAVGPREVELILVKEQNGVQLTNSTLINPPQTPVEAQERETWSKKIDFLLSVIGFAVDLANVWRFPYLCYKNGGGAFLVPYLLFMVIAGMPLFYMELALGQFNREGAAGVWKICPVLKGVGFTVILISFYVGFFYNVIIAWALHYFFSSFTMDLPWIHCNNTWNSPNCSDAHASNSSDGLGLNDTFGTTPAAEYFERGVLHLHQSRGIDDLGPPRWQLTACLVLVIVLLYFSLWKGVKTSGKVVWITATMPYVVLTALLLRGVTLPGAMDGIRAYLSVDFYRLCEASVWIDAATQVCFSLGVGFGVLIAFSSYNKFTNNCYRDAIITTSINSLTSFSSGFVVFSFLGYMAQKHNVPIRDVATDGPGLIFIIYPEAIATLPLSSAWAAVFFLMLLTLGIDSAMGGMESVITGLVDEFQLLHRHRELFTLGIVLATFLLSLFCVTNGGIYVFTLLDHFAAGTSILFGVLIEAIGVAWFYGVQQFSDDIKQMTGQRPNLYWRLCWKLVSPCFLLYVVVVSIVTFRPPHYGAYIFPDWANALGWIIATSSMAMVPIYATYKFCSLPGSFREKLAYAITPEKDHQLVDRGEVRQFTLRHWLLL

SMILES	IC50 [1]	IC50 [2]	ED50 (Mus musculus [3])	IC50 [4]	ED50 (Mus musculus [3]; Mus musculus, read-out: ED50)	ED50 (Mus musculus [5])	ED50 (Mus musculus [6]; Mus musculus, read-out: ED50)	ED50 (Mus musculus [6])
CNC1CC(c2ccc(Cl)cc2)c2ccccc21 (stereo not given)	5.6 nM	0.51 nM	>155 µmol/kg	4 nM				
CNCCCC1(c2ccccc2)SC(C)(C)c2ccccc21 (stereo not given)	9300 nM	0.79 nM		850 nM	2.3 µmol/kg	> 115 µmol/kg		
CN(C)C1CC(c2ccc(F)c(F)c2)c2ccccc21 (stereo not given) [listing 1 of 2 here]	180 nM	29 nM	13 µmol/kg	1.3 nM				
CN(C)C1CC(c2ccc(Cl)c(Cl)c2)c2ccc(O)cc21 (stereo not given)	7.9 nM	16 nM		0.37 nM			22 µmol/kg	
CN(C)C1CC(c2ccc(F)c(F)c2)c2ccccc21 (stereo not given) [listing 2 of 2 here]	250 nM	62 nM		20 nM	7.1 µmol/kg			
CNC1CC(c2ccc(C(F)(F)F)cc2)c2ccccc21 (stereo not given)	160 nM	67 nM		4.7 nM	58 µmol/kg	45 µmol/kg		
CNC1CC(c2ccc(Cl)c(C(F)(F)F)c2)c2ccccc21 (stereo not given)	3500 nM	25 nM		4.2 nM	> 110 µmol/kg	55 µmol/kg		
CNC1CC(c2ccc(Cl)cc2)c2ccccc21.Cl (stereo not given)	120 nM	24 nM	376 µmol/kg	0.65 nM				
CNC1CC(c2ccccc2)c2ccccc21 (stereo not given)	1400 nM	320 nM		210 nM	> 154 µmol/kg	211 µmol/kg		
CN(C)C1CC(c2ccc(F)cc2)c2ccc(F)cc21.Cl (stereo not given)	620 nM	350 nM	28 µmol/kg	18 nM				
CN1CCN(C2CC(c3ccc(Cl)c(Cl)c3)c3ccccc32)CC1 (single isomer, unassigned; (-))	10 nM							26 µM/kg
CN(C)C1CC(c2ccccc2)c2ccccc21.Cl (stereo in doubt; 31)	600 nM	130 nM	17 µmol/kg	150 nM				
CN(C)C1CC(c2ccc(F)cc2)c2ccccc21.Cl (stereo in doubt; 33)	320 nM	100 nM	7.8 µmol/kg	33 nM				
CN(C)C1CC(c2ccc(Cl)cc2)c2ccccc21 (stereo in doubt; 35)	140 nM	23 nM	56 µmol/kg	0.64 nM				
CNC1CC(c2ccc(Br)cc2)c2ccccc21 (stereo in doubt; 36)	2.5 nM	0.3 nM		0.28 nM	47 µmol/kg			
CN(C)C1CC(c2ccc(Br)cc2)c2ccccc21 (stereo in doubt; 37)	54 nM	28 nM	9.8 µmol/kg	0.04 nM				
CNC1CC(c2cccc(Cl)c2)c2ccccc21.Cl (stereo in doubt; 39)	14 nM	0.12 nM	45 µmol/kg	41 nM				
CN(C)C1CC(c2cccc(Cl)c2)c2ccccc21.Cl (stereo in doubt; 40)	71 nM	15 nM	10 µmol/kg	36 nM				
CNC1CC(c2ccc(F)c(F)c2)c2ccccc21.Cl (stereo in doubt; 41)	21 nM	1.6 nM	58 µmol/kg	49 nM				
CNC1CC(c2ccc(Cl)cc2Cl)c2ccccc21.Cl (stereo in doubt; 48)	510 nM	15 nM	19 µmol/kg	0.91 nM				

SMILES	IC50 [1]	IC50 [2]	ED50 (Mus musculus [3])	IC50 [4]	ED50 (Mus musculus [3]; Mus musculus, read-out: ED50)	ED50 (Mus musculus [5])	ED50 (Mus musculus [6]; Mus musculus, read-out: ED50)	ED50 (Mus musculus [6])
CN(C)C1CC(c2ccc(Cl)cc2Cl)c2ccccc21.Cl (stereo in doubt; 49)	2000 nM	90 nM	23 µmol/kg	0.58 nM				
CNC1CC(c2ccc(Cl)c(Cl)c2)c2ccc(F)cc21.Cl (stereo in doubt; 50)	0.12 nM	0.71 nM	33 µmol/kg	2.3 nM				
CN(C)C1CC(c2ccc(Cl)c(Cl)c2)c2ccc(F)cc21 (stereo in doubt; 51)	12 nM	21 nM		1.1 nM	> 111 µmol/kg			
CNC1CC(c2ccc(Cl)c(Cl)c2)c2ccc(O)cc21 (stereo in doubt; 54)	0.52 nM	0.82 nM		2.5 nM				21 µM/kg
CN(C)C1CC(c2ccc(F)cc2)c2ccc(C(F)(F)F)cc21 (stereo in doubt; 57)	240 nM	85 nM		43 nM	116 µmol/kg			
CN(C)C1CC(c2ccc(Cl)cc2)c2ccccc21 (stereo in doubt; 63)	190 nM	4.4 nM		0.34 nM	43 µmol/kg			
CNC1CC(c2ccc(Br)cc2)c2ccccc21.Cl (stereo in doubt; 64)	67 nM	8.8 nM	29 µmol/kg	0.16 nM				
CN(C)C1CC(c2ccc(Br)cc2)c2ccccc21 (stereo in doubt; 65)	83 nM	4.3 nM	2.3 µmol/kg	0.14 nM				
CNC1CC(c2cccc(Cl)c2)c2ccccc21.Cl (stereo in doubt; 66)	220 nM	19 nM	119 µmol/kg	6.8 nM				
CN(C)C1CC(c2cccc(Cl)c2)c2ccccc21.Cl (stereo in doubt; 67)	54 nM	0.77 nM	85 µmol/kg	2.6 nM				
CNC1CC(c2ccc(F)c(F)c2)c2ccccc21.Cl (stereo in doubt; 68)	150 nM	33 nM	23 µmol/kg	4.6 nM				
CNC1CC(c2ccc(Cl)cc2Cl)c2ccccc21.Cl (stereo in doubt; 74)	100 nM	6.1 nM	98 µmol/kg	21 nM				
CNC1CC(c2ccc(Cl)c(Cl)c2)c2ccc(F)cc21.Cl (stereo in doubt; 76)	5 nM	14 nM	15 µmol/kg	0.75 nM				
CCN(CC)C1CC(c2ccc(Cl)c(Cl)c2)c2ccccc21.Cl (stereo in doubt; 85)	2.1 nM	0.56 nM	52 µmol/kg	2.8 nM				
CCCNC1CC(c2ccc(Cl)c(Cl)c2)c2ccccc21.Cl (stereo in doubt; 87)	6.6 nM	0.66 nM	68 µmol/kg	150 nM				
CCCN(CCC)C1CC(c2ccc(Cl)c(Cl)c2)c2ccccc21.Cl (stereo in doubt; 89)	150 nM	73 nM	25 µmol/kg	720 nM				
Clc1ccc(C2CC(N3CCCCC3)c3ccccc32)cc1Cl (stereo in doubt; 100)	79 nM	79 nM		420 nM	> 104 µmol/kg			
CN1CCN(C2CC(c3ccc(Cl)c(Cl)c3)c3ccccc32)CC1 (stereo in doubt; 102)	4.4 nM							100 µM/kg
CN1CCN(C2CC(c3ccc(Cl)c(Cl)c3)c3ccccc32)CC1 (stereo in doubt; (-)-102)	2.3 nM							69 µM/kg
CN(C)CCCC1(c2ccc(F)cc2)OCc2cc(C#N)ccc21 (stereo not given) [CITALOPRAM]							51 µmol/kg	
